Tests used:
Type in all cases: functional
[1] = test system: NCI/ADR-RES; experiment: Growth inhibition of human NCI/ADR-RES cells assessed as cell growth at 1 uM incubated for 48 hrs by sulforhodamine B assay relative to control; conditions: read-out: Activity
[2] = test system: OVCAR-4; experiment: Growth inhibition of human OVCAR-4 cells assessed as cell growth at 100 uM incubated for 48 hrs by sulforhodamine B assay relative to control; conditions: read-out: Activity
[3] = test system: UO-31; experiment: Growth inhibition of human UO-31 cells assessed as cell growth at 1 uM incubated for 48 hrs by sulforhodamine B assay relative to control; conditions: read-out: Activity
[4] = test system: SF-268; experiment: Growth inhibition of human SF-268 cells assessed as cell growth at 0.01 uM incubated for 48 hrs by sulforhodamine B assay relative to control; conditions: read-out: Activity
[5] = test system: Hs-578T; experiment: Growth inhibition of human Hs-578T cells incubated for 48 hrs by sulforhodamine B assay; conditions: for CC50: read-out: LC50 (the source's name)
Procedure, shortened: (§1)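 NCI60 panel at the NCI Developmental Therapeutics Program. Only compounds active in the 10 µM screen went to dose-response testing. GI50, the concentration giving 50% of maximal inhibition of proliferation, and TGI, the concentration giving total growth inhibition, were derived from the dose-response curves.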

[6] = test system: SK-MEL-28; experiment: Growth inhibition of human SK-MEL-28 cells incubated for 48 hrs by sulforhodamine B assay
Procedure, shortened: (§2)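 NCI DTP 60-line human tumour panel. Dose-response curves were run only for ligands active in the initial 10 µM screen. GI50 (concentration giving 50% of maximal inhibition of proliferation) and TGI (concentration giving total growth inhibition) were derived from these curves.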

[7] = test system: TK-10; experiment: Growth inhibition of human TK-10 cells assessed as cell growth at 0.01 uM incubated for 48 hrs by sulforhodamine B assay relative to control; conditions: read-out: Activity
[8] = test system: DU-145; experiment: Growth inhibition of human DU-145 cells assessed as cell growth at 100 uM incubated for 48 hrs by sulforhodamine B assay relative to control; conditions: read-out: Activity
Procedure, shortened: (§3)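 NCI Developmental Therapeutics Program NCI60 panel. Compounds that were active in the 10 µM one-dose screen went on to dose–response testing. Growth at each concentration is expressed relative to untreated control (100%). GI50 (concentration giving 50% of maximal inhibition of proliferation) and TGI (concentration giving total growth inhibition) were derived from the curves.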

[9] = test system: NCI-H322M; experiment: Growth inhibition of human NCI-H322M cells incubated for 48 hrs by sulforhodamine B assay; conditions: for CC50: read-out: LC50 (the source's name); procedure, shortened: as §1
[10] = test system: SF-268; experiment: Growth inhibition of human SF-268 cells assessed as cell growth at 1 uM incubated for 48 hrs by sulforhodamine B assay relative to control; conditions: read-out: Activity
[11] = test system: Malme-3M; experiment: Growth inhibition of human Malme-3M cells assessed as cell growth at 1 uM incubated for 48 hrs by sulforhodamine B assay relative to control; conditions: read-out: Activity
[12] = test system: Hs-578T; experiment: Growth inhibition of human Hs-578T cells assessed as cell growth at 0.01 uM incubated for 48 hrs by sulforhodamine B assay relative to control; conditions: read-out: Activity
[13] = test system: OVCAR-8; experiment: Growth inhibition of human OVCAR-8 cells incubated for 48 hrs by sulforhodamine B assay; conditions: for CC50: read-out: LC50 (the source's name); procedure, shortened: as §2
[14] = test system: HCT-116; experiment: Growth inhibition of human HCT-116 cells assessed as cell growth at 0.1 uM incubated for 48 hrs by sulforhodamine B assay relative to control; conditions: read-out: Activity
[15] = test system: KM12; experiment: Growth inhibition of human KM12 cells assessed as cell growth at 0.1 uM incubated for 48 hrs by sulforhodamine B assay relative to control; conditions: read-out: Activity
[16] = test system: SK-OV-3; experiment: Growth inhibition of human SK-OV-3 cells assessed as cell growth at 0.01 uM incubated for 48 hrs by sulforhodamine B assay relative to control; conditions: read-out: Activity
[17] = test system: ACHN; experiment: Growth inhibition of human ACHN cells assessed as cell growth at 1 uM incubated for 48 hrs by sulforhodamine B assay relative to control; conditions: read-out: Activity
[18] = test system: K562; experiment: Growth inhibition of human K562 cells assessed as cell growth at 100 uM incubated for 48 hrs by sulforhodamine B assay relative to control; conditions: read-out: Activity
[19] = test system: HOP-62; experiment: Growth inhibition of human HOP-62 cells incubated for 48 hrs by sulforhodamine B assay; procedure, shortened: as §1
[20] = test system: Malme-3M; experiment: Growth inhibition of human Malme-3M cells incubated for 48 hrs by sulforhodamine B assay; procedure, shortened: as §1
[21] = test system: LOX IMVI; experiment: Growth inhibition of human LOX IMVI cells assessed as cell growth at 100 uM incubated for 48 hrs by sulforhodamine B assay relative to control; conditions: read-out: Activity
[22] = test system: SF-295; experiment: Growth inhibition of human SF-295 cells assessed as cell growth at 0.01 uM incubated for 48 hrs by sulforhodamine B assay relative to control; conditions: read-out: Activity
[23] = test system: SK-MEL-5; experiment: Growth inhibition of human SK-MEL-5 cells assessed as cell growth at 0.01 uM incubated for 48 hrs by sulforhodamine B assay relative to control; conditions: read-out: Activity
[24] = test system: NCI/ADR-RES; experiment: Growth inhibition of human NCI/ADR-RES cells assessed as cell growth at 0.01 uM incubated for 48 hrs by sulforhodamine B assay relative to control; conditions: read-out: Activity
[25] = test system: HCC 2998; experiment: Growth inhibition of human HCC 2998 cells assessed as cell growth at 100 uM incubated for 48 hrs by sulforhodamine B assay relative to control; conditions: read-out: Activity; procedure, shortened: as §3
[26] = test system: MCF7; experiment: Growth inhibition of human MCF7 cells assessed as cell growth at 0.01 uM incubated for 48 hrs by sulforhodamine B assay relative to control; conditions: read-out: Activity
[27] = test system: NCI-H460; experiment: Growth inhibition of human NCI-H460 cells incubated for 48 hrs by sulforhodamine B assay; procedure, shortened: as §1
[28] = test system: U-251; experiment: Growth inhibition of human U-251 cells assessed as cell growth at 0.01 uM incubated for 48 hrs by sulforhodamine B assay relative to control; conditions: read-out: Activity
[29] = test system: K562; experiment: Growth inhibition of human K562 cells assessed as cell growth at 1 uM incubated for 48 hrs by sulforhodamine B assay relative to control; conditions: read-out: Activity
[30] = test system: HOP-92; experiment: Growth inhibition of human HOP-92 cells incubated for 48 hrs by sulforhodamine B assay; procedure, shortened: as §1
[31] = test system: U-251; experiment: Growth inhibition of human U-251 cells assessed as cell growth at 0.1 uM incubated for 48 hrs by sulforhodamine B assay relative to control; conditions: read-out: Activity

CCc1ccccc1NC(=O)c1sc2nc3c(cc2c1N)C(=O)CCC3
growth at 1 µM [1]: 21% | growth at 100 µM [2]: 8% | growth at 1 µM [3]: 50% | growth at 0.01 µM [4]: 103% | GI50 [5]: 302 nM | TGI [5]: > 100 µM | CC50 [5]: > 100 µM | GI50 [6]: 1 nM | LC50 [6]: > 100 µM | TGI [6]: > 100 µM | growth at 0.01 µM [7]: 93% | growth at 100 µM [8]: 2% | TGI [9]: > 100 µM | CC50 [9]: > 100 µM | growth at 1 µM [10]: 53% | growth at 1 µM [11]: 50% | growth at 0.01 µM [12]: 93% | GI50 [13]: 2520 nM | TGI [13]: > 100 µM | CC50 [13]: > 100 µM | growth at 0.1 µM [14]: 99% | growth at 0.1 µM [15]: 92% | growth at 0.01 µM [16]: 104% | growth at 1 µM [17]: 43% | growth at 100 µM [18]: 13% | GI50 [19]: 445 nM | LC50 [19]: > 100 µM | TGI [19]: ≥ 100 µM | GI50 [20]: 26.2 µM | LC50 [20]: > 100 µM | TGI [20]: ≥ 100 µM | growth at 100 µM [21]: 24% | growth at 0.01 µM [22]: 86% | growth at 0.01 µM [23]: 96% | growth at 0.01 µM [24]: 102% | growth at 100 µM [25]: 3% | growth at 0.01 µM [26]: 82% | GI50 [27]: 345 nM | LC50 [27]: > 100 µM | TGI [27]: > 100 µM | growth at 0.01 µM [28]: 96% | growth at 1 µM [29]: 22% | LC50 (concentration killing 50% of the starting cells) [30]: > 100 µM | TGI [30]: ≥ 100 µM

Cc1ccc(NC(=O)c2sc3nc4c(cc3c2N)C(=O)CCC4)cc1C
growth at 1 µM [1]: 39% | growth at 100 µM [2]: 18% | growth at 1 µM [3]: 42% | growth at 0.01 µM [4]: 95% | GI50 [5]: 356 nM | TGI [5]: > 100 µM | CC50 [5]: > 100 µM | GI50 [6]: 1510 nM | LC50 [6]: > 100 µM | TGI [6]: > 100 µM | growth at 0.01 µM [7]: 96% | growth at 100 µM [8]: 14% | GI50 [9]: 975 nM | TGI [9]: > 100 µM | CC50 [9]: > 100 µM | growth at 1 µM [10]: 57% | growth at 1 µM [11]: 24% | growth at 0.01 µM [12]: 93% | GI50 [13]: 3060 nM | TGI [13]: > 100 µM | CC50 [13]: > 100 µM | growth at 0.1 µM [14]: 90% | growth at 0.1 µM [15]: 96% | growth at 0.01 µM [16]: 103% | growth at 1 µM [17]: 46% | growth at 100 µM [18]: -4% | GI50 [19]: 605 nM | LC50 [19]: > 100 µM | TGI [19]: > 100 µM | LC50 [20]: > 100 µM | TGI [20]: > 100 µM | growth at 100 µM [21]: 20% | growth at 0.01 µM [22]: 91% | growth at 0.01 µM [23]: 95% | growth at 0.01 µM [24]: 100% | growth at 100 µM [25]: 5% | growth at 0.01 µM [26]: 89% | GI50 [27]: 374 nM | LC50 [27]: > 100 µM | TGI [27]: ≥ 100 µM | growth at 0.01 µM [28]: 98% | growth at 1 µM [29]: 17% | LC50 (concentration killing 50% of the starting cells) [30]: > 100 µM | TGI [30]: > 100 µM | growth at 0.1 µM [31]: 92%

— ChEMBL document CHEMBL4715736, “Identification of anticancer agents based on the thieno[2,3-b]pyridine and 1H-pyrazole molecular scaffolds” (2016)
